ChEMBL document CHEMBL1155784, “Aromatic 2-chloroethyl urea derivatives and bioisosteres. Part 2: Cytocidal activity and effects on the nuclear translocation of thioredoxin-1, and the cell cycle progression” (2008)
Active and inactive are the calls of the source. The calls are words filed in the database; no cut-off is given here.

Legend:
M21 [1] = assay: Inhibition of nuclear translocation of thioredoxin 1 in human M21 cells at 50 uM after 18 hrs by immunocytochemistry; assay type: functional, cell-based
Summary of the method: (§1)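 M21 cells seeded on fibronectin-coated coverslips, held 18 h at 37 °C, then treated with compounds (5–50 µM; reference agents 0.1–40 µM) or 0.1% DMSO. Fixed in 3.7% formaldehyde, permeabilized with 0.1% saponin, and blocked in 3% BSA. Stained 1 h at 37 °C with anti-thioredoxin-1 monoclonal (1/200), then with Alexa-488 anti-mouse IgG plus DAPI for nuclei.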

MCF7 [2] = assay: Cell cycle arrest in human MCF7 cells assessed as […] phase accumulation at 2 times GI50 after 24 hrs by flow cytometry; assay type: functional
MCF7 [3] = assay: Cell cycle arrest in human MCF7 cells assessed as S phase accumulation at 2 times GI50 after 24 hrs by flow cytometry; assay type: functional
M21 [4] = assay: Inhibition of nuclear translocation of thioredoxin 1 in human M21 cells at 10 uM after 18 hrs by immunocytochemistry; assay type: functional, cell-based; summary of the method: as §1
MCF7 [5] = assay: Cell cycle arrest in human MCF7 cells assessed as G2/M phase accumulation at 2 times GI50 after 24 hrs by flow cytometry; assay type: functional
M21 [6] = assay: Inhibition of nuclear translocation of thioredoxin 1 in human M21 cells at 25 uM after 18 hrs by immunocytochemistry; assay type: functional, cell-based; summary of the method: as §1
M21 [7] = assay: Inhibition of nuclear translocation of thioredoxin 1 in human M21 cells at 0.1 uM after 18 hrs by immunocytochemistry; assay type: functional, cell-based; summary of the method: as §1
MCF7 [8] = assay: Growth inhibition of human MCF7 cells after 48 hrs by sulforhodamine B assay; assay type: functional; settings: MCF7, 48 h
Summary of the method: (§2)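 NCI-style sulforhodamine B assay. HT-29 (5×10³), M21 or MCF-7 (3.5×10³) cells were grown 24 h, then given DMSO-solubilized drug at 100 to 0.7 µM final (DMSO <0.5%) for 48 h. Fixed in cold 10% TCA, stained with 0.1% SRB, read at 585 nm after subtracting a day-0 plate. Inhibition is relative to DMSO controls; GI50 from at least triplicate runs.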

HT-29 = assay: Growth inhibition of human HT29 cells after 48 hrs by sulforhodamine B assay; assay type: functional; settings: HT-29, 48 h; summary of the method: as §2
M21 [9] = assay: Growth inhibition of human M21 cells after 48 hrs by sulforhodamine B assay; assay type: functional; settings: M21, 48 h; summary of the method: as §2

| SMILES | Activity (M21 [1]) | Activity (MCF7 [2]) [%] | Activity (MCF7 [3]) [%] | Activity (M21 [4]) | Activity (MCF7 [5]) [%] | further results |
| --- | --- | --- | --- | --- | --- | --- |
| CC(C)(C)c1ccc(NC(=O)NCCCl)cc1 | inactive | 17 | 24 | inactive | 58 |  |
| Cc1ccc(NC2=NCCO2)cc1C |  |  |  | Active |  |  |
| O=C(NCCCl)Nc1ccc(C2CCCCC2)cc1 | Active | 71 | 13 |  | 16 |  |
| Cc1ccc(NC(=O)NCCCl)cc1C |  |  |  | inactive |  | Activity (M21 [6]): inactive |
| CC[C@]1(O)C[C@@H]2CN(CCc3c([nH]c4ccccc34)[C@@](C(=O)OC)(c3cc4c(cc3OC)N(C)[C@H]3[C@@](O)(C(=O)OC)[C@H](OC(C)=O)[C@]5(CC)C=CCN6CC[C@]43[C@@H]65)C2)C1 |  |  |  |  |  | Activity (M21 [7]): inactive |
| O=C(NCCCl)Nc1ccc(OC2CCCC2)cc1 | Active | 72 | 19 |  | 9 |  |
| CC(=O)O[C@H]1C(=O)[C@@]2(C)[C@H]([C@H](OC(=O)c3ccccc3)[C@]3(O)C[C@H](OC(=O)[C@H](O)[C@@H](NC(=O)c4ccccc4)c4ccccc4)C(C)=C1C3(C)C)[C@]1(OC(C)=O)CO[C@@H]1C[C@@H]2O |  |  |  |  |  | Activity (M21 [7]): inactive |
| O=C(NCCCl)Nc1ccc(Oc2ccccc2)cc1 |  |  |  | inactive |  | Activity (M21 [6]): inactive |
| O=C(NCCCl)Nc1ccc(OC2CCCCCC2)cc1 | Active | 75 | 19 |  | 6 |  |
| O=C(NCCCl)Nc1cccc(OC2CCCCCC2)c1 | Active | 72 | 22 |  | 6 |  |
| O=C(NCCCl)Nc1cccc(OCc2ccccc2)c1 | inactive |  |  | inactive |  | GI50 (MCF7 [8]): 10 µM; GI50 (HT-29): 2.9 µM; GI50 (M21 [9]): 6.5 µM |
| O=C(NCCCl)Nc1ccc(I)cc1 | Active | 25 | 33 | Active | 42 |  |
| COc1cc2c(c(OC)c1OC)-c1ccc(OC)c(=O)cc1[C@@H](NC(C)=O)CC2 [COLCHICINE] |  | 19 | 19 |  | 62 | Activity (M21 [7]): inactive |
| O=C(NCCCl)Nc1ccc2ccccc2c1 | Active |  |  | Active |  |  |
